{
  "source": "paper PMC10432884",
  "about": "(Clinical and Translational Science, 2023)",
  "key": {"[1]": {"assay": "Plasma protein binding, equilibrium dialysis", "assay_type": "in vitro ADME, human", "conditions": "assumed from protein binding", "method_in_brief": "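In vitro equilibrium dialysis of test compound at 1 and 10 μM in human plasma (also mouse, rat, dog and monkey). Mean percentage bound was determined. The free fraction was used to correct CSF/plasma concentration ratios.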"}, "[2]": {"conditions": "monkeys, preclinical experiments, cited from earlier work"}, "[3]": {"system": "rodents", "conditions": "in vivo; cited from earlier work"}, "[4]": {"system": "rodents", "conditions": "treated rodents; cited from earlier work"}, "[5]": {"system": "healthy subjects", "assay": "First-in-human trial, all phases: overall safety and tolerability", "assay_type": "in vivo", "method_in_brief": "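Safety covered all dosed subjects in the SAD, MAD and FI phases: AEs (MedDRA 21.1), concomitant medication, vital signs, ECGs, physical exams and safety labs. BP was taken after 5 min supine, then ≥1 min sitting and 1–3 min standing. Orthostasis was defined as an SBP fall ≥20 mmHg or DBP fall ≥10 mmHg within 3 min standing. TEAEs were summarized by treatment, organ class, severity and drug-relatedness.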"}, "[6]": {"assay": "MAD phase pharmacokinetics", "assay_type": "in vivo, human", "conditions": "for PTR, GeoMean / PTR, Median: peak-to-trough ratio; for R max, GeoMean / R max, Median: accumulation ratio from C max; for R through, GeoMean / R through, Median: accumulation ratio from C trough; for t 1/2_eff, Median / t 1/2_eff, GeoMean: effective half-life based on accumulation; for AUC: both, AUC τ", "method_in_brief": "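MAD phase, 2–15 mg q.d. oral for 14 days. Plasma was sampled predose daily and 15 min–48 h on days 1 and 14. Urine was pooled over 24 h on days 1 and 14. One CSF sample was taken 3 h postdose on day 7 (10 mg cohort). All matrices were assayed by validated LC-MS/MS. Derived: Cmax, Tmax, t1/2, AUCτ, Ctrough, peak-to-trough ratio, accumulation ratios, and CSF/plasma ratio corrected for protein binding. Results reported as geometric means (95% CI) and medians.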"}},
  "note": "“Also recorded” adds a separate entry of the source. Where two headings read alike, the source gives them in different places.",
  "data": [
    {"smiles": "Fc1ccccc1Cc1nc(-c2nc(C(F)(F)F)n[nH]2)cn2ccnc12", "note": "[zagociguat, 8‐(2‐fluorobenzyl)‐6‐(3‐(trifluoromethyl)‐1H‐1,2,4‐triazol‐5‐yl)imidazo[1,2‐a]pyrazine]", "values": [
      {"measurement": "Free zagociguat concentration in human plasma, of total concentration", "setting": "[1]", "value": 1.11, "unit": "%"},
      {"measurement": "Geometric mean CSF/free plasma ratio", "setting": "[2]; intravenous administration", "value": 0.57},
      {"measurement": "Geometric mean CSF/free plasma ratio", "setting": "[2]; oral administration", "value": 0.48},
      {"measurement": "qEEG gamma band power", "setting": "[3]", "value": "increased gamma band power"},
      {"measurement": "cGMP concentrations in CSF", "setting": "[4]", "value": "increases in cGMP concentrations"},
      {"measurement": "Severity of observed TEAEs", "setting": "[5]; across all study phases", "value": "mild and transient"},
      {"measurement": "Tolerability", "setting": "[5]; all doses evaluated, all study phases", "value": "well‐tolerated"},
      {"measurement": "Bleeding time and bleeding events", "setting": "[5]; all phases", "value": "no increases in bleeding time nor any bleeding events"},
      {"measurement": "Deaths or other serious AEs", "setting": "[5]; all study phases", "value": "No deaths or other serious AEs"},
      {"measurement": "CNS penetration", "setting": "[6]; CSF sampling during the MAD phase", "value": "confirmed by cerebrospinal fluid sampling; also recorded: confirmed by CSF sampling"},
      {"measurement": "Dose level from which detectable in urine", "setting": "[6]; MAD", "value": 2, "unit": "mg"},
      {"measurement": "C trough, GeoMean", "setting": "[6]; MAD 2 mg q.d., day 1", "value": 161.13, "unit": "ng/mL"},
      {"measurement": "C trough, Median", "setting": "[6]; MAD 2 mg q.d., day 1", "value": 157.0, "unit": "ng/mL"},
      {"measurement": "PTR, GeoMean", "setting": "[6]; MAD 2 mg q.d., day 1", "value": 1.62},
      {"measurement": "PTR, Median", "setting": "[6]; MAD 2 mg q.d., day 1", "value": 1.64},
      {"measurement": "PTR, GeoMean", "setting": "[6]; MAD 2 mg q.d., day 14", "value": 1.41},
      {"measurement": "PTR, Median", "setting": "[6]; MAD 2 mg q.d., day 14", "value": 1.40},
      {"measurement": "R max, GeoMean", "setting": "[6]; MAD 2 mg q.d.", "value": 3.38},
      {"measurement": "R max, Median", "setting": "[6]; MAD 2 mg q.d.", "value": 3.32},
      {"measurement": "R through, GeoMean", "setting": "[6]; MAD 2 mg q.d.", "value": 3.87},
      {"measurement": "R through, Median", "setting": "[6]; MAD 2 mg q.d.", "value": 4.06},
      {"measurement": "t 1/2_eff, Median", "setting": "[6]; MAD 2 mg q.d.", "value": 54.46, "unit": "h"},
      {"measurement": "PTR, GeoMean", "setting": "[6]; MAD 5 mg q.d., day 1", "value": 1.55},
      {"measurement": "PTR, Median", "setting": "[6]; MAD 5 mg q.d., day 1", "value": 1.50},
      {"measurement": "PTR, GeoMean", "setting": "[6]; MAD 5 mg q.d., day 14", "value": 1.35},
      {"measurement": "PTR, Median", "setting": "[6]; MAD 5 mg q.d., day 14", "value": 1.34},
      {"measurement": "R max, GeoMean", "setting": "[6]; MAD 5 mg q.d.", "value": 3.45},
      {"measurement": "R max, Median", "setting": "[6]; MAD 5 mg q.d.", "value": 3.56},
      {"measurement": "R through, GeoMean", "setting": "[6]; MAD 5 mg q.d.", "value": 3.98},
      {"measurement": "R through, Median", "setting": "[6]; MAD 5 mg q.d.", "value": 3.79},
      {"measurement": "t 1/2_eff, GeoMean", "setting": "[6]; MAD 5 mg q.d.", "value": 54.60, "unit": "h"},
      {"measurement": "t 1/2_eff, Median", "setting": "[6]; MAD 5 mg q.d.", "value": 56.63, "unit": "h"},
      {"measurement": "PTR, Median", "setting": "[6]; MAD 10 mg q.d., day 1", "value": 1.36},
      {"measurement": "PTR, GeoMean", "setting": "[6]; MAD 10 mg q.d., day 14", "value": 1.37},
      {"measurement": "PTR, Median", "setting": "[6]; MAD 10 mg q.d., day 14", "value": 1.37},
      {"measurement": "R max, GeoMean", "setting": "[6]; MAD 10 mg q.d.", "value": 3.60},
      {"measurement": "R max, Median", "setting": "[6]; MAD 10 mg q.d.", "value": 3.68},
      {"measurement": "R through, GeoMean", "setting": "[6]; MAD 10 mg q.d.", "value": 3.79},
      {"measurement": "R through, Median", "setting": "[6]; MAD 10 mg q.d.", "value": 3.56},
      {"measurement": "t 1/2_eff, GeoMean", "setting": "[6]; MAD 10 mg q.d.", "value": 54.29, "unit": "h"},
      {"measurement": "t 1/2_eff, Median", "setting": "[6]; MAD 10 mg q.d.", "value": 54.53, "unit": "h"},
      {"measurement": "C trough, GeoMean", "setting": "[6]; MAD 15 mg q.d., day 1", "value": 1173.20, "unit": "ng/mL"},
      {"measurement": "C trough, Median", "setting": "[6]; MAD 15 mg q.d., day 1", "value": 1165, "unit": "ng/mL"},
      {"measurement": "PTR, GeoMean", "setting": "[6]; MAD 15 mg q.d., day 1", "value": 1.38},
      {"measurement": "PTR, Median", "setting": "[6]; MAD 15 mg q.d., day 1", "value": 1.37},
      {"measurement": "C trough, GeoMean", "setting": "[6]; MAD 15 mg q.d., day 11", "value": 4149.25, "unit": "ng/mL"},
      {"measurement": "C trough, Median", "setting": "[6]; MAD 15 mg q.d., day 11", "value": 4140, "unit": "ng/mL"},
      {"measurement": "C trough, GeoMean", "setting": "[6]; MAD 15 mg q.d., day 12", "value": 4246.79, "unit": "ng/mL"},
      {"measurement": "C trough, Median", "setting": "[6]; MAD 15 mg q.d., day 12", "value": 4140, "unit": "ng/mL"},
      {"measurement": "C trough, GeoMean", "setting": "[6]; MAD 15 mg q.d., day 13", "value": 4157.21, "unit": "ng/mL"},
      {"measurement": "C trough, Median", "setting": "[6]; MAD 15 mg q.d., day 13", "value": 4160, "unit": "ng/mL"},
      {"measurement": "C trough, GeoMean", "setting": "[6]; MAD 15 mg q.d., day 14", "value": 4377.90, "unit": "ng/mL"},
      {"measurement": "C trough, Median", "setting": "[6]; MAD 15 mg q.d., day 14", "value": 4275, "unit": "ng/mL"},
      {"measurement": "PTR, GeoMean", "setting": "[6]; MAD 15 mg q.d., day 14", "value": 1.35},
      {"measurement": "PTR, Median", "setting": "[6]; MAD 15 mg q.d., day 14", "value": 1.33},
      {"measurement": "R max, GeoMean", "setting": "[6]; MAD 15 mg q.d.", "value": 3.61},
      {"measurement": "R max, Median", "setting": "[6]; MAD 15 mg q.d.", "value": 3.54},
      {"measurement": "R through, GeoMean", "setting": "[6]; MAD 15 mg q.d.", "value": 3.73},
      {"measurement": "R through, Median", "setting": "[6]; MAD 15 mg q.d.", "value": 3.81},
      {"measurement": "t 1/2_eff, GeoMean", "setting": "[6]; MAD 15 mg q.d.", "value": 52.80, "unit": "h"},
      {"measurement": "t 1/2_eff, Median", "setting": "[6]; MAD 15 mg q.d.", "value": 51.81, "unit": "h"},
      {"measurement": "Dose linearity analysis using AUC τ and C max", "setting": "[6]; MAD day 1 and day 14 (Table S6)", "value": "indicated dose proportionality"},
      {"measurement": "Day on which steady-state was attained", "setting": "[6]; MAD, all doses administered, Helmert contrasts of trough concentrations", "value": 11, "unit": "days"},
      {"measurement": "AUC", "setting": "[6]; human, plasma, oral, 2 mg, GeoMean, MAD 2 mg q.d., day 1", "value": 4500, "unit": "ng·h/mL"},
      {"measurement": "AUC", "setting": "[6]; human, plasma, oral, 2 mg, GeoMean, MAD 2 mg q.d., day 14", "value": 16900, "unit": "ng·h/mL"},
      {"measurement": "AUC", "setting": "[6]; human, plasma, oral, 2 mg, Median, MAD 2 mg q.d., day 1", "value": 4520, "unit": "ng·h/mL"},
      {"measurement": "AUC", "setting": "[6]; human, plasma, oral, 2 mg, Median, MAD 2 mg q.d., day 14", "value": 17000, "unit": "ng·h/mL"},
      {"measurement": "Cmax", "setting": "[6]; human, plasma, oral, 2 mg, C max, GeoMean, MAD 2 mg q.d., day 1", "value": 260, "unit": "ng/mL"}
    ]}
  ]
}
